From ChEMBL document CHEMBL5506034, “Development of Inhibitors, Probes, and PROTAC Provides a Complete Toolbox to Study PARK7 in the Living Cell” (J Med Chem, 2024) come the findings set out here.

Molecules are shown by their SMILES. Activity calls are given as the source filed them. The rule behind the calls is not given here.

Series [1] addresses T1, Parkinson disease protein 7 (Homo sapiens) (UniProt Q99497).
T1 sequence (whole entry): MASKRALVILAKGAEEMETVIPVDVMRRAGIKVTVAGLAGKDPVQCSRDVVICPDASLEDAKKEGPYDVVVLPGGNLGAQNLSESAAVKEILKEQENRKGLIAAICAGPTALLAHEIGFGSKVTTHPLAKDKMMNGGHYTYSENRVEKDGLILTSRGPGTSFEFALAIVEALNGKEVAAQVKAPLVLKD
The series can be described thus: Binding affinity to recombinant human PARK7 incubated for 1 hrs by coomassie staining based SDS-PAGE fluorescence scanning analysis. The following applies: dose 0.1-10 µM.

The target in series [2] is T1, Parkinson disease protein 7 (Homo sapiens). Kind of series: Binding affinity to recombinant human PARK7 at 2 uM incubated for 1 hrs by coomassie staining based SDS-PAGE fluorescence scanning analysis relative to control.
Series [3] shares this target. Kind of series: Binding affinity to PARK7 in human A549 cells assessed as band shift at 5 uM incubated for 24 hrs by SDS-PAGE based fluorescence scanning immunoblotting analysis. The format is cell-based. Summed up: (§1)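 Probes applied to intact HEK293T or A549 cells at 5 μM final for 24 h, then lysed. Read-out by SDS-PAGE fluorescence scan and immunoblot against PARK7, looking at the ~25 kDa labelled band, PARK7 band shift and extra bands.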
(Immunoblotting shows a protein as a band on a membrane.)

Series [4] in a line: Drug penetration in human A549 cells at 5 uM incubated for 1 hrs by DAPI staining based confocal microscopic analysis. The class given is ADME, cell-based. To be noted: a549, 1 h. Summed up:
(§2)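 A549 cells incubated with probes at 5 μM final over a time course (1–24 h). For microscopy, cells on coverslips were fixed in 3.7% formaldehyde/PBS for 20 min, mounted with DAPI and imaged by confocal (63× oil). In parallel, cells were lysed for SDS-PAGE fluorescence scan and PARK7 immunoblot.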

Series [5] deals with T1, Parkinson disease protein 7 (Homo sapiens). The series can be described thus: Binding affinity to PARK7 in human A549 cells assessed as band shift at 5 uM incubated for 4 hrs by SDS-PAGE based fluorescence scanning immunoblotting analysis relative to control. The class given is cell-based. Summed up:
as §2

Series [6] has as its system A549. The series can be described thus: Cellular protein labelling in human A549 cells assessed as unspecific 55-75 kDa band formation at 5 uM by SDS-PAGE based fluorescence scanning immunoblotting analysis. The format is functional, cell-based. Summed up:
as §1

Series [7] has as its system A549. Kind of series: Cellular protein labelling in human A549 cells transfected with PARK7 siRNA assessed as unspecific 55-75 kDa band formation at 5 uM incubated for 4 hrs by SDS-PAGE based fluorescence scanning immunoblotting analysis. The class given is functional, cell-based. Summed up: (§3)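 HEK293T or A549 cells reverse-transfected with pooled PARK7 siRNA (Dharmafect 1), grown 48 h, then given probe at 5 μM final for 4 h. Lysates analysed by SDS-PAGE fluorescence scan and PARK7 immunoblot against control-transfected cells.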

The test system of series [8] is HEK-293T. Kind of series: Cellular protein labelling in HEK293T cells transfected with PARK7 siRNA assessed as unspecific 55-75 kDa band formation at 5 uM incubated for 4 hrs by SDS-PAGE based fluorescence scanning immunoblotting analysis. The format is functional, cell-based. The following applies: Homo sapiens. In short, it runs like this: as §3
The subject of series [9] is A549. Kind of series: Cellular protein labelling in human A549 cells transfected with PARK7 siRNA assessed as PARK7 specific band formation at 5 uM incubated for 4 hrs by SDS-PAGE based fluorescence scanning immunoblotting analysis. The format is functional, cell-based. In short, it runs like this: as §3
Series [10] relates to HEK-293T. Kind of series: Cellular protein labelling in HEK293T cells transfected with PARK7 siRNA assessed as PARK7 specific band formation at 5 uM incubated for 4 hrs by SDS-PAGE based fluorescence scanning immunoblotting analysis. The class given is functional, cell-based. The following applies: Homo sapiens. Summed up:
as §3

The target in series [11] is T1, Parkinson disease protein 7 (Homo sapiens). Kind of series: Binding affinity to PARK7 in HEK293T cells upto 10 uM incubated for 4 hrs by SDS-PAGE based fluorescence scanning immunoblotting analysis. The format is cell-based. In short, it runs like this: (§4)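 HEK293T or A549 cells given the Bodipy probe at 0–10 μM for 4 h, then lysed. Lysates run on 12% Bis-Tris SDS-PAGE and fluorescence-scanned. Immunoblot for PARK7 with β-actin as loading control.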

For series [12] the target is unchanged. Kind of series: Binding affinity to PARK7 in human A549 cells upto 10 uM incubated for 4 hrs by SDS-PAGE based fluorescence scanning immunoblotting analysis. The format is cell-based. In short, it runs like this:
as §4

For series [13] the target is unchanged. Kind of series: Binding affinity to PARK7 in A549 cells assessed as band shift at 5 uM incubated for 24 hrs by SDS-PAGE based fluorescence scanning immunoblotting analysis.
Another series has as its system A549 (Homo sapiens). The series can be described thus: Cellular protein labelling in A549 cells assessed as unspecific 55-75 kDa band formation at 5 uM by SDS-PAGE based fluorescence scanning immunoblotting analysis.

Regarding `CC1=CC(C)=[N+]2C1=C(CCCCc1cn(-c3ccc(F)c(C(=O)N4CCc5nc(NC(=O)[C@@H]6CCN(C#N)C6)sc5C4)c3)nn1)c1c(C)cc(C)n1[B-]2(F)F`, the Activity entry in series [1] is “Dose-Dependent Effect”; in [2] it was 100%; in series [5], 100%. Further, the result (in series [3]; with A549 [6]; in the series with A549 [7]; with HEK-293T [8]; in series [11]; in [12]) was Active. Also, the result (in [13]; with A549 (Homo sapiens)) was Active. The Drug uptake result in [4] is “Active”. The result in the series with A549 [9] and in the series with HEK-293T [10] was inactive.
